Laboratory results published in ChEMBL document CHEMBL5143722, “Antimicrobial Peptides against Multidrug-Resistant Pseudomonas aeruginosa Biofilm from Cystic Fibrosis Patients” (J Med Chem, 2022).
The source made the active and inactive calls. No cut-off for these calls is given here.

Tests used:
Pseudomonas aeruginosa [1] = assay: Induction of biofilm degradation of Pseudomonas aeruginosa clinical isolate 629 at 50 uM incubated for 1 hr by crystal violet staining analysis relative to control; format: functional
Method in brief: (§1)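 Bacteria at 1 × 10^6 CFU/mL in BM2 grown static at 37 °C for 24 h to form biofilm. Wells rinsed of unattached cells, then exposed for 1 h to serial peptide dilutions (1.56–50 μM). Washed, stained with 0.1% crystal violet, A590 read. Biomass given as % of untreated biofilm; no-bacteria wells as blanks. At least three biological repeats.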

Pseudomonas aeruginosa [2] = assay: Induction of biofilm degradation of Pseudomonas aeruginosa clinical isolate 25 at 50 uM incubated for 1 hr by crystal violet staining analysis relative to control; format: functional; method in brief: as §1
Pseudomonas aeruginosa [3] = assay: Antibiofilm activity against Pseudomonas aeruginosa clinical isolate 46 assessed as inhibition of biofilm formation at MIC incubated for 24 hrs by crystal violet staining based microtiter plate method; format: functional, organism-based
Method in brief: (§2)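 Washed overnight cultures in BM2 medium at 1 × 10^6 CFU/mL with 2-fold serial peptide dilutions in a U-bottom 96-well plate. Incubated 24 h at 37 °C without agitation. Unattached cells washed off, then 0.1% crystal violet stain read at 590 nm. No-bacteria blanks. Biomass expressed as % of untreated biofilm. At least three biological repeats.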

Pseudomonas aeruginosa [4] = assay: Inhibition of biofilm formation of Pseudomonas aeruginosa PAO1 in patient derived CF-sputum at 0.09 to 3.12 uM by crystal violet based staining analysis; format: functional, organism-based; details: dose 0.09-3.12 µM
Method in brief: (§3)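 CF patient sputum diluted 10-fold with BM2, bacteria added with serial peptide dilutions starting from the highest MIC per isolate. Inoculum suspension 1 × 10^6 CFU/mL. Incubated 24 h at 37 °C without agitation. Unattached cells washed away, then 0.1% crystal violet staining and A590. Biomass given as % of untreated, with no-bacteria blanks.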

Pseudomonas aeruginosa [5] = assay: Induction of biofilm degradation of Pseudomonas aeruginosa clinical isolate 82 at 50 uM incubated for 1 hr by crystal violet staining analysis relative to control; format: functional; method in brief: as §1
Pseudomonas aeruginosa [6] = assay: Induction of biofilm degradation of Pseudomonas aeruginosa clinical isolate 40 at sub MIC concentration incubated for 1 hr by crystal violet staining analysis; format: functional; method in brief: as §1
Pseudomonas aeruginosa [7] = assay: Induction of biofilm degradation of Pseudomonas aeruginosa clinical isolate 24 incubated for 1 hr by crystal violet staining analysis relative to control; format: functional; details: dose 50.0 µM; method in brief: as §1
Pseudomonas aeruginosa [8] = assay: Induction of biofilm degradation of Pseudomonas aeruginosa clinical isolate 172 at 50 uM incubated for 1 hr by crystal violet staining analysis relative to control; format: functional; method in brief: as §1
Pseudomonas aeruginosa [9] = assay: Induction of biofilm degradation of Pseudomonas aeruginosa clinical isolate 53 at sub MIC concentration incubated for 1 hr by crystal violet staining analysis; format: functional; method in brief: as §1
Pseudomonas aeruginosa [10] = assay: Induction of biofilm degradation of Pseudomonas aeruginosa clinical isolate 24 at sub MIC concentration incubated for 1 hr by crystal violet staining analysis; format: functional; method in brief: as §1
Pseudomonas aeruginosa [11] = assay: Induction of biofilm degradation of Pseudomonas aeruginosa clinical isolate 251 at 50 uM incubated for 1 hr by crystal violet staining analysis; format: functional; method in brief: as §1
Pseudomonas aeruginosa [12] = assay: Antibiofilm activity against Pseudomonas aeruginosa clinical isolate 53 assessed as inhibition of biofilm formation at sub-inhibitory concentration incubated for 24 hrs by crystal violet staining based microtiter plate method; format: functional, organism-based; method in brief: as §2
Pseudomonas aeruginosa [13] = assay: Induction of biofilm degradation of Pseudomonas aeruginosa clinical isolate 99 at 50 uM incubated for 1 hr by crystal violet staining analysis relative to control; format: functional; method in brief: as §1
Pseudomonas aeruginosa [14] = assay: Antibiofilm activity against Pseudomonas aeruginosa clinical isolate 24 assessed as inhibition of biofilm formation at sub-inhibitory concentration incubated for 24 hrs by crystal violet staining based microtiter plate method; format: functional, organism-based; method in brief: as §2
Pseudomonas aeruginosa [15] = assay: Induction of biofilm degradation of Pseudomonas aeruginosa clinical isolate 53 at 50 uM incubated for 1 hr by crystal violet staining analysis relative to control; format: functional; method in brief: as §1
Pseudomonas aeruginosa [16] = assay: Induction of biofilm degradation of Pseudomonas aeruginosa clinical isolate 29 at 50 uM incubated for 1 hr by crystal violet staining analysis relative to control; format: functional; method in brief: as §1
Pseudomonas aeruginosa [17] = assay: Induction of biofilm degradation of Pseudomonas aeruginosa clinical isolate 52 at 50 uM incubated for 1 hr by crystal violet staining analysis relative to control; format: functional; method in brief: as §1
Pseudomonas aeruginosa [18] = assay: Induction of biofilm degradation of Pseudomonas aeruginosa clinical isolate 71 at 50 uM incubated for 1 hr by crystal violet staining analysis relative to control; format: functional; method in brief: as §1
Pseudomonas aeruginosa [19] = assay: Antibiofilm activity against Pseudomonas aeruginosa clinical isolate 72 assessed as inhibition of biofilm formation at sub-inhibitory concentration incubated for 24 hrs by crystal violet staining based microtiter plate method; format: functional, organism-based; method in brief: as §2
Pseudomonas aeruginosa [20] = assay: Antibiofilm activity against Pseudomonas aeruginosa clinical isolate 995 assessed as inhibition of biofilm formation at MIC incubated for 24 hrs by crystal violet staining based microtiter plate method; format: functional, organism-based; method in brief: as §2
Pseudomonas aeruginosa [21] = assay: Antibiofilm activity against Pseudomonas aeruginosa clinical isolate 46 assessed as inhibition of biofilm formation at sub-inhibitory concentration incubated for 24 hrs by crystal violet staining based microtiter plate method; format: functional, organism-based; method in brief: as §2
Pseudomonas aeruginosa [22] = assay: Induction of biofilm degradation of Pseudomonas aeruginosa clinical isolate 238 at 50 uM incubated for 1 hr by crystal violet staining analysis relative to control; format: functional; method in brief: as §1
Pseudomonas aeruginosa [23] = assay: Induction of biofilm degradation of Pseudomonas aeruginosa clinical isolate 40 at 50 uM incubated for 1 hr by crystal violet staining analysis relative to control; format: functional; method in brief: as §1
Pseudomonas aeruginosa [24] = assay: Induction of biofilm degradation of Pseudomonas aeruginosa PAO1 at 50 uM incubated for 1 hr by crystal violet staining analysis relative to control; format: functional; method in brief: as §1
Pseudomonas aeruginosa [25] = assay: Induction of biofilm degradation of Pseudomonas aeruginosa clinical isolate 72 at 50 uM incubated for 1 hr by crystal violet staining analysis relative to control; format: functional; method in brief: as §1
Pseudomonas aeruginosa [26] = assay: Antibiofilm activity against Pseudomonas aeruginosa clinical isolate 71 assessed as inhibition of biofilm formation at sub-inhibitory concentration incubated for 24 hrs by crystal violet staining based microtiter plate method; format: functional, organism-based; method in brief: as §2
Pseudomonas aeruginosa [27] = assay: Inhibition of biofilm formation of Pseudomonas aeruginosa clinical isolate 82 derived from cystic fibrosis patient sputum at 0.09 to 3.12 uM by crystal violet based staining analysis; format: functional, organism-based; details: dose 0.09-3.12 µM; method in brief: as §3
Pseudomonas aeruginosa [28] = assay: Antibiofilm activity against Pseudomonas aeruginosa clinical isolate 629 assessed as inhibition of biofilm formation at sub-inhibitory concentration incubated for 24 hrs by crystal violet staining based microtiter plate method; format: functional, organism-based; method in brief: as §2
Pseudomonas aeruginosa [29] = assay: Induction of biofilm degradation of Pseudomonas aeruginosa clinical isolate 46 at 50 uM incubated for 1 hr by crystal violet staining analysis relative to control; format: functional; method in brief: as §1
Pseudomonas aeruginosa [30] = assay: Antibiofilm activity against Pseudomonas aeruginosa clinical isolate 25 assessed as inhibition of biofilm formation at sub-inhibitory concentration incubated for 24 hrs by crystal violet staining based microtiter plate method; format: functional, organism-based; method in brief: as §2
Pseudomonas aeruginosa [31] = assay: Induction of biofilm degradation of Pseudomonas aeruginosa clinical isolate 59 at <12.5 uM incubated for 1 hr by crystal violet staining analysis; format: functional; method in brief: as §1
Pseudomonas aeruginosa [32] = assay: Induction of biofilm degradation of Pseudomonas aeruginosa clinical isolate 995 at 50 uM incubated for 1 hr by crystal violet staining analysis relative to control; format: functional; method in brief: as §1
Pseudomonas aeruginosa [33] = assay: Inhibition of biofilm formation of Pseudomonas aeruginosa clinical isolate 24 derived from cystic fibrosis patient sputum at 0.78 to 25 uM by crystal violet based staining analysis; format: functional, organism-based; details: dose 0.78-25 µM; method in brief: as §3
Pseudomonas aeruginosa [34] = assay: Antibiofilm activity against Pseudomonas aeruginosa clinical isolate 99 assessed as inhibition of biofilm formation at sub-inhibitory concentration incubated for 24 hrs by crystal violet staining based microtiter plate method; format: functional, organism-based; method in brief: as §2
Pseudomonas aeruginosa [35] = assay: Inhibition of biofilm formation of Pseudomonas aeruginosa clinical isolate 24 derived from cystic fibrosis patient sputum at 0.09 to 3.12 uM by crystal violet based staining analysis; format: functional, organism-based; details: dose 0.09-3.12 µM; method in brief: as §3

Structure (SMILES)	Activity (Pseudomonas aeruginosa [1])	Activity (Pseudomonas aeruginosa [2])	inhibition (Pseudomonas aeruginosa [4])	Activity (Pseudomonas aeruginosa [5])	Activity (Pseudomonas aeruginosa [6])	Activity (Pseudomonas aeruginosa [7])	Activity (Pseudomonas aeruginosa [8])	Activity (Pseudomonas aeruginosa [9])	Activity (Pseudomonas aeruginosa [10])	Activity (Pseudomonas aeruginosa [11])	inhibition (Pseudomonas aeruginosa [12])	Activity (Pseudomonas aeruginosa [13])	inhibition (Pseudomonas aeruginosa [14])	Activity (Pseudomonas aeruginosa [15])	Activity (Pseudomonas aeruginosa [16])	Activity (Pseudomonas aeruginosa [17])	Activity (Pseudomonas aeruginosa [18])	inhibition (Pseudomonas aeruginosa [19])	inhibition (Pseudomonas aeruginosa [21])	Activity (Pseudomonas aeruginosa [22])	other results
CC[C@H](C)[C@H](NC(=O)[C@H](CCCCN)NC(=O)[C@H](CCC(=O)O)NC(=O)[C@H](CCCCN)NC(=O)[C@H](CO)NC(=O)[C@H](CCCCN)NC(=O)[C@H](CCCNC(=N)N)NC(=O)[C@H](Cc1ccccc1)NC(=O)[C@H](Cc1ccccc1)NC(=O)[C@H](CC(=O)O)NC(=O)CNC(=O)[C@H](CC(C)C)NC(=O)[C@@H](N)CC(C)C)C(=O)NCC(=O)N[C@@H](CCCCN)C(=O)N[C@@H](CCC(=O)O)C(=O)N[C@@H](Cc1ccccc1)C(=O)N[C@@H](CCCCN)C(=O)N[C@@H](CCCNC(=N)N)C(=O)N[C@H](C(=O)N[C@H](C(=O)N[C@@H](CCC(N)=O)C(=O)N[C@@H](CCCNC(=N)N)C(=O)N[C@H](C(=O)N[C@@H](CCCCN)C(=O)N[C@@H](CC(=O)O)C(=O)N[C@@H](Cc1ccccc1)C(=O)N[C@@H](CC(C)C)C(=O)N[C@@H](CCCNC(=N)N)C(=O)N[C@@H](CC(N)=O)C(=O)N[C@@H](CC(C)C)C(=O)N[C@H](C(=O)N1CCC[C@H]1C(=O)N[C@@H](CCCNC(=N)N)C(=O)N[C@H](C(=O)N[C@@H](CCC(=O)O)C(=O)N[C@@H](CO)C(N)=O)[C@@H](C)O)C(C)C)[C@@H](C)CC)C(C)C)[C@@H](C)CC	60%	60%	Active	60%	Active	60%	60%	Active	Active	60%	Active	60%	Active	60%	60%	60%	60%	Active	Active	60%	inhibition (Pseudomonas aeruginosa [3]): Active; inhibition (Pseudomonas aeruginosa [20]): Active; Activity (Pseudomonas aeruginosa [23]): 60%; Activity (Pseudomonas aeruginosa [24]): 60%; Activity (Pseudomonas aeruginosa [25]): 60%; inhibition (Pseudomonas aeruginosa [26]): Active; inhibition (Pseudomonas aeruginosa [27]): Active; inhibition (Pseudomonas aeruginosa [28]): Active; Activity (Pseudomonas aeruginosa [29]): 60%; inhibition (Pseudomonas aeruginosa [30]): Active; Activity (Pseudomonas aeruginosa [31]): Active; Activity (Pseudomonas aeruginosa [32]): 60%; inhibition (Pseudomonas aeruginosa [33]): Active; inhibition (Pseudomonas aeruginosa [34]): Active; inhibition (Pseudomonas aeruginosa [35]): Active
CC(C)C[C@H](NC(=O)[C@H](CC(C)C)NC(=O)[C@H](CC(C)C)NC(=O)[C@H](CC(C)C)NC(=O)[C@H](CC(C)C)NC(=O)[C@H](CC(C)C)NC(=O)[C@H](CC(C)C)NC(=O)[C@H](CC(C)C)NC(=O)[C@H](CC(C)C)NC(=O)[C@H](CCCCN)NC(=O)[C@H](CCCCN)NC(=O)[C@@H](N)CCCCN)C(=O)N[C@@H](CCCCN)C(=O)N[C@@H](CCCCN)C(=O)N[C@@H](CCCCN)C(N)=O	60%	60%	Active	60%	Active	60%	60%	Active	Active	60%	Active	60%	Active	60%	60%	60%	60%	Active	Active	60%	Activity (Pseudomonas aeruginosa [23]): 60%; Activity (Pseudomonas aeruginosa [24]): 60%; Activity (Pseudomonas aeruginosa [25]): 60%; inhibition (Pseudomonas aeruginosa [26]): Active; inhibition (Pseudomonas aeruginosa [27]): Active; inhibition (Pseudomonas aeruginosa [28]): Active; Activity (Pseudomonas aeruginosa [29]): 60%; inhibition (Pseudomonas aeruginosa [30]): Active; Activity (Pseudomonas aeruginosa [31]): Active; Activity (Pseudomonas aeruginosa [32]): 60%; inhibition (Pseudomonas aeruginosa [33]): Active; inhibition (Pseudomonas aeruginosa [34]): Active; inhibition (Pseudomonas aeruginosa [35]): Active
